Test [1] has as its target T1, Adenosine receptor A1 (Homo sapiens) (UniProt P30542).
T1 sequence (whole entry): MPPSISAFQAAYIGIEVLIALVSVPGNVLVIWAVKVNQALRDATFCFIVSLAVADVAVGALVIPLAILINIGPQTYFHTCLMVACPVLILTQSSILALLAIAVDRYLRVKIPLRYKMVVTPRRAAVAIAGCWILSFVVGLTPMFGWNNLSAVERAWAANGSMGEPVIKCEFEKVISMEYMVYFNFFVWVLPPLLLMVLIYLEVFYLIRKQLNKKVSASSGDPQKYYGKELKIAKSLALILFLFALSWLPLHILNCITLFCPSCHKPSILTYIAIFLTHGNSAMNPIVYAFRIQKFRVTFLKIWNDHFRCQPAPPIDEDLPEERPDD
In words: Allosteric enhancement of human adenosine A1 receptor expressed in CHO cells assessed as inhibition of forskolin-stimulated cAMP production at 100 nM preincubated for 10 mins followed by forskolin challenge measured after 5 mins by scintillation counting analysis in presence of CCPA relative to control. In kind it is functional, cell-based. Put shortly:
(§1)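 hA1-CHO cells (10⁶ cells/mL) in phosphate buffer with adenosine deaminase 1.0 IU/mL and Ro 20-1724 0.5 mM, preincubated 10 min at 37 °C. Compound added for 10 min, alone or at 100 nM with CCPA 1 pM. Forskolin 1 µM added for 5 min, stopped with cold 6% TCA. cAMP measured by [³H]-cAMP competition protein-binding assay; percent inhibition versus control; three experiments.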
For orientation: Cyclic AMP is a second messenger, typically raised through Gs and lowered through Gi signalling.

The target in test [2] is T1, Adenosine receptor A1 (Homo sapiens). Briefly: Potentiation of CCPA-induced displacement of [3H]-DPCPX from human adenosine A1 receptor expressed in CHO cell membranes at 10 uM after 90 mins relative to CCPA-treated control. An outline of the steps:
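CCPA (0.01 nM–1 µM) competition against [³H]DPCPX in hA1-CHO membranes, with or without compound at 10 µM. Nonspecific binding defined with 1 µM DPCPX. Ki calculated from IC50 by the Cheng-Prusoff equation; CCPA Ki shift given as fold change; three experiments.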

Test [3] concerns the target Adenosine receptor A2a (Homo sapiens) (UniProt P29274). Briefly: Displacement of [3H]-ZM241385 from human adenosine A2A receptor expressed in CHO cell membranes at 10 uM by scintillation counting analysis relative to control. Put shortly: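 A2A-expressing CHO membranes, pretreated with adenosine deaminase, in 50 mM Tris-HCl, 10 mM MgCl₂ pH 7.4 with 1 nM [³H]ZM 241385. Incubated 60 min at 4 °C. Compound 10 µM in 1% DMSO final. Filtration and scintillation counting; percent inhibition of specific binding.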

In test [4] the target is T2, Adenosine receptor A3 (Homo sapiens) (UniProt P0DMS8).
T2 sequence (whole entry): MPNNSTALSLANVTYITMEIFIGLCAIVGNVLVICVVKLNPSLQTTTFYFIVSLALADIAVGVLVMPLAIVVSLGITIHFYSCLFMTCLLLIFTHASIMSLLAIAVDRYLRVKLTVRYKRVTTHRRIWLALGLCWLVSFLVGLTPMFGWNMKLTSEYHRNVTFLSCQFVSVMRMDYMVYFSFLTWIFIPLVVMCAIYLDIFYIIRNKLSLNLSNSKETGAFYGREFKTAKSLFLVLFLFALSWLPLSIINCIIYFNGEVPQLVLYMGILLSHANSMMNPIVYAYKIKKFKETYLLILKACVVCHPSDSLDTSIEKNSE
Briefly: Displacement of [3H]-MRE-3008-F20 from human adenosine A3 receptor expressed in CHO cell membranes at 10 uM by scintillation counting analysis relative to control. Put shortly:
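A3-expressing CHO membranes in 50 mM Tris-HCl, 10 mM MgCl₂, 1 mM EDTA pH 7.4 with 2 nM [³H]MRE-3008-F20. Incubated 120 min at 4 °C. Compound 10 µM in 1% DMSO final. Filtration and scintillation counting; percent inhibition of specific binding.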
For orientation: Displacement assays read how much labelled ligand stays bound in the presence of the test substance.

Test [5] concerns the target T1, Adenosine receptor A1 (Homo sapiens). In words: Allosteric enhancement of human adenosine A1 receptor expressed in CHO cells assessed as inhibition of forskolin-stimulated cAMP production at 10 uM preincubated for 10 mins followed by forskolin challenge measured after 5 mins by scintillation counting analysis relative to control. In kind it is functional, cell-based. An outline of the steps:
as §1

The target is the same in test [6]. In words: Potentiation of [3H]CCPA binding to human adenosine A1 receptor expressed in CHO cell membranes at 10 uM after 90 mins relative to [3H]CCPA-treated control.
Test [7] has the same target. In words: Displacement of [3H]-DPCPX from human adenosine A1 receptor expressed in CHO cell membranes at 10 uM by scintillation counting analysis relative to control. An outline of the steps: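 hA1-CHO membranes, pretreated with adenosine deaminase, in 50 mM Tris-HCl pH 7.4 with 1 nM [³H]DPCPX. Incubated 120 min at 25 °C. Compound 10 µM added from 100-fold DMSO stock, 1% DMSO final. Bound ligand collected on glass-fibre filters and counted by scintillation; percent inhibition of specific binding.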

Inhibition and fold change (FC) data for 17 compounds are collected here from ChEMBL document CHEMBL3098020, “Synthesis and biological evaluation of novel 2-amino-3-aroyl-4-neopentyl-5-substituted thiophene derivatives as allosteric enhancers of the A₁ adenosine receptor” (Bioorg Med Chem, 2014).

Sequence of Adenosine receptor A2a (Homo sapiens) (P29274 whole entry): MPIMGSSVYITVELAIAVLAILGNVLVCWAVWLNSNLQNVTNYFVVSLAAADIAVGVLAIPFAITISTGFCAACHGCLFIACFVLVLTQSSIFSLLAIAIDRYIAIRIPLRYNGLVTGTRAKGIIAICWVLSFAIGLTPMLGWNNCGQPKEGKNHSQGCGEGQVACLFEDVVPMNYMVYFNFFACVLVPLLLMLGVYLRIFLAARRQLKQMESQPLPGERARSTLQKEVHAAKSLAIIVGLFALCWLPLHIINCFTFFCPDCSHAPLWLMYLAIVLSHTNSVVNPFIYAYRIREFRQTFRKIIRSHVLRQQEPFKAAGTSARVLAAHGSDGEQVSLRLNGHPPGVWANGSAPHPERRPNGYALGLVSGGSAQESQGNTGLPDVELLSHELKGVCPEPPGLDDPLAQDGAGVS

By inhibition is commonly meant the relative decrease from the control value, in per cent. Turning to `CC(C)c1ccc(-c2sc(N)c(C(=O)c3ccc(Cl)cc3)c2CC(C)(C)C)cc1`, the inhibition in test [1] came to 58%; in test [3] it was 1%; in test [4], 1%; in test [5], 56%; in test [7], 1%. Also, the fold change (FC) in test [2] was found to be 4.1; in test [6], 5.6.

On to `CC(C)(C)Cc1c(-c2ccccc2)sc(N)c1C(=O)c1ccc(Cl)cc1`, for which the inhibition amounted to 53% in test [1]; 1% in test [3]; 1% in test [4]; 51% in test [5]; 1% in test [7]. In addition, the values for the fold change (FC) in test [2] and in test [6] were 4.8 and 6.9, respectively.

Turning to `CC(C)(C)Cc1c(/C=C/c2ccc(Cl)cc2)sc(N)c1C(=O)c1ccc(Cl)cc1`, the inhibition in test [1] worked out at 53%; in test [3] it was 1%; in test [4] it was 11%; in test [5] it was 51%; in test [7], 1%. In addition, the fold change (FC) stood at 2.8 in test [2] and 4.8 in test [6].

Turning to `Nc1sc(-c2ccccc2)c(-c2ccccc2)c1C(=O)c1ccc(Cl)cc1`, the inhibition in test [1] stood at 26%; in test [3], 6%; in test [4], 1%; in test [5], 24%; in test [7], 1%. In addition, the fold change (FC) in test [2] turned out to be 1.7; in test [6] it was 2.1.

Turning to `COc1ccc(-c2sc(N)c(C(=O)c3ccc(C)cc3)c2CC(C)(C)C)cc1`, the inhibition in test [1] was determined as 60%; in test [3] it was 3%; in test [4] it was 5%; in test [5], 64%; in test [7], 1%. Moreover, the fold change (FC) in test [2] came out at 5.4; in test [6], 7.4.

As to `CC(C)(C)Cc1c(-c2cc(F)ccc2F)sc(N)c1C(=O)c1ccc(Cl)cc1`, the inhibition in test [1] was determined as 45%; in test [3], 1%; in test [4] it was 1%; in test [5], 46%; in test [7], 3%. Besides, the figures for the fold change (FC) in test [2] and in test [6] were 3.4 and 5.3, respectively.

Regarding `COc1ccc(-c2sc(N)c(C(=O)c3cccc(Cl)c3)c2CC(C)(C)C)cc1`, the inhibition is 56% in test [1]; 1% in test [3]; 2% in test [4]; 53% in test [5]; 1% in test [7]. Moreover, the fold change (FC) stood at 3.7 in test [2] and 6 in test [6].

`COCCOc1ccc(-c2sc(N)c(C(=O)c3ccc(Cl)cc3)c2CC(C)(C)C)cc1`: the inhibition in test [1] was 55%; in test [3] it was 1%; in test [4], 1%; in test [5] it was 53%; in test [7], 1%. Also, the fold change (FC) in test [2] is 3.3; in test [6], 5.5.

In the case of `COc1cccc(-c2sc(N)c(C(=O)c3ccc(Cl)cc3)c2CC(C)(C)C)c1`, the inhibition was 57% in test [1]; 2% in test [3]; 1% in test [4]; 55% in test [5]; 1% in test [7]. Besides, the fold change (FC) in test [2] was determined as 5.8; in test [6], 6.3.

Consider `Cc1noc(C)c1-c1sc(N)c(C(=O)c2ccc(Cl)cc2)c1CC(C)(C)C`, for which the inhibition in test [1] turned out to be 19%; in test [3], 1%; in test [4] it was 1%; in test [5] it was 12%; in test [7] it was 1%. Further, the fold change (FC) in test [2] came to 1.1; in test [6] it was 1.4.

As to `COc1ccc(-c2sc(N)c(C(=O)c3ccc(Cl)c(Cl)c3)c2CC(C)(C)C)cc1`, the inhibition is 52% in test [1]; 1% in test [3]; 1% in test [4]; 54% in test [5]; 1% in test [7]. Besides, the fold change (FC) in test [2] was found to be 4.3; in test [6], 6.

With `Cc1cccc(-c2sc(N)c(C(=O)c3ccc(Cl)cc3)c2CC(C)(C)C)c1`, the inhibition in test [1] was determined as 51%; in test [3] it was 1%; in test [4], 1%; in test [5], 47%; in test [7], 1%. For the same compound, the fold change (FC) was 4.1 in test [2] and 4.7 in test [6].

With `Cc1ccccc1-c1sc(N)c(C(=O)c2ccc(Cl)cc2)c1CC(C)(C)C`, the inhibition in test [1] was 49%; in test [3], 1%; in test [4], 1%; in test [5], 47%; in test [7], 1%. Further, the fold change (FC) was determined as 2.7 in test [2] and 4.1 in test [6].

For the compound `CC(C)(C)Cc1c(-c2ccncc2)sc(N)c1C(=O)c1ccc(Cl)cc1`, the inhibition in test [1] was determined as 46%; in test [3], 1%; in test [4], 6%; in test [5], 42%; in test [7], 1%. Besides, the fold change (FC) in test [2] was found to be 2.8; in test [6], 4.

On to `CC(C)(C)Cc1c(-c2cccnc2)sc(N)c1C(=O)c1ccc(Cl)cc1`, for which the inhibition amounted to 41% in test [1]; 1% in test [3]; 1% in test [4]; 37% in test [5]; 1% in test [7]. Further, the values for the fold change (FC) in test [2] and in test [6] were 2.2 and 3.7, respectively.

Consider `CC(C)(C)Cc1c(-c2ccccc2)sc(N)c1C(=O)c1cccc(Cl)c1`, for which the inhibition in test [1] was found to be 57%; in test [3] it was 4%; in test [4] it was 5%; in test [5], 59%; in test [7] it was 2%. The fold change (FC) was 3.1 in test [2] and 6.3 in test [6].

On to `CC(C)(C)Cc1csc(N)c1C(=O)c1ccc(Cl)c(Cl)c1`, for which the inhibition in test [1] was 41%; in test [3], 1%; in test [4], 10%; in test [5], 43%; in test [7], 1%. Further, the fold change (FC) stood at 2 in test [2] and 4.1 in test [6].
